Assay results taken from ChEMBL document CHEMBL1145827, “Structure-activity relationship comparison of (S)-2beta-substituted 3alpha-(bis[4-fluorophenyl]methoxy)tropanes and (R)-2beta-substituted 3beta-(3,4-dichlorophenyl)tropanes at the dopamine transporter” (J Med Chem, 2003).
pIC50, pKi: −log10 of the molar value.

Experiments:
[1] = biological target: T1, Sodium-dependent dopamine transporter (Rattus norvegicus, UniProt P23977); assay: In vitro dopamine transporter binding affinity using [3H]WIN-35428 as radioligand was determined
[2] = biological target: T1, Sodium-dependent dopamine transporter; assay: In vitro potency for inhibiting [3H]- dopamine uptake was determined; type: functional
Procedure, shortened: (§1)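 [3H]Dopamine uptake inhibition in rat brain synaptosomes, reported as IC50.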

[3] = biological target: Norepinephrine transporter (Rattus norvegicus, UniProt Q9WTR4); assay: Binding affinity towards norepinephrine transporter using [3H]nisoxetine as radioligand was determined
Procedure, shortened: (§2)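 Radioligand displacement binding for SERT, NET and muscarinic receptors. Ki from at least three independent experiments, each run in triplicate.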

[4] = biological target: T1, Sodium-dependent dopamine transporter; assay: In vitro potency for inhibiting [3H]- dopamine uptake in rat brain was determined; type: functional, tissue-based; procedure, shortened: as §1
[5] = biological target: T1, Sodium-dependent dopamine transporter; assay: Binding affinity towards dopamine transporter
Procedure, shortened: (§3)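 Rat brain DAT, radioligand displacement with [3H]WIN 35,428. Ki from at least three independent experiments, each run in triplicate.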

[6] = biological target: Sodium-dependent serotonin transporter (Rattus norvegicus, UniProt P31652); assay: Binding affinity towards serotonin transporter using [3H]citalopram as radioligand was determined; procedure, shortened: as §2
[7] = biological target: T2, Muscarinic acetylcholine receptor M1 (Rattus norvegicus, UniProt P08482); assay: Binding affinity towards Muscarinic acetylcholine receptor M1 using [3H]pirenzepine as radioligand was determined; procedure, shortened: as §2
T2 sequence (P08482 whole entry): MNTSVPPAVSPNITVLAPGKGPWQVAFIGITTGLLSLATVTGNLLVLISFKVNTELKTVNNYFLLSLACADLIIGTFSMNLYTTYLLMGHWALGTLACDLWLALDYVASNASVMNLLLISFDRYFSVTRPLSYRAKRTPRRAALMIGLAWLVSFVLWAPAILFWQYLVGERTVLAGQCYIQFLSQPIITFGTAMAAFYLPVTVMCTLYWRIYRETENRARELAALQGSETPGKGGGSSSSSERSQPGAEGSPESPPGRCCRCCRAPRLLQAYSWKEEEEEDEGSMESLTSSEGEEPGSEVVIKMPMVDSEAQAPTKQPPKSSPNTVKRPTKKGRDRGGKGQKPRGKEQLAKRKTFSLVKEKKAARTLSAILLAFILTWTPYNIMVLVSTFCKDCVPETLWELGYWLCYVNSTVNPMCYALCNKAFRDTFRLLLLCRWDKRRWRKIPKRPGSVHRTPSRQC

[8] = biological target: T1, Sodium-dependent dopamine transporter; assay: In vitro inhibitory activity of dopamine transporter using [3H]WIN-35428 as radioligand was determined; procedure, shortened: as §3

T1 sequence (P23977 whole entry): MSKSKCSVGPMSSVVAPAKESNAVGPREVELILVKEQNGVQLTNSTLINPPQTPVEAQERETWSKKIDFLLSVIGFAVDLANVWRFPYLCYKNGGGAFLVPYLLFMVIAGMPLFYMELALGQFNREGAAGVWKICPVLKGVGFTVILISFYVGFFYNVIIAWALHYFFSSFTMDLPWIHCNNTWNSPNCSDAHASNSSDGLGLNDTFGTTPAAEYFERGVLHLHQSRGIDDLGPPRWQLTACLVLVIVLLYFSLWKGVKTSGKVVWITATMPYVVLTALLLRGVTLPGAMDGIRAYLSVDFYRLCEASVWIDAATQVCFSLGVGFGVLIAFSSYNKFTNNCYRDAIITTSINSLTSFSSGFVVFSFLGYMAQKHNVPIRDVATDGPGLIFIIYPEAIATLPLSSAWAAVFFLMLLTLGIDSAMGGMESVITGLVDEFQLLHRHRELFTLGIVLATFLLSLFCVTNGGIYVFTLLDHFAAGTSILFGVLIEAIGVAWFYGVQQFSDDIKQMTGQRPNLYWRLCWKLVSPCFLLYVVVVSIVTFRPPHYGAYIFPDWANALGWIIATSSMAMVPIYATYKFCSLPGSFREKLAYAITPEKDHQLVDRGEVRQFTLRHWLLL
Sodium-dependent serotonin transporter, sequence (P31652 whole entry): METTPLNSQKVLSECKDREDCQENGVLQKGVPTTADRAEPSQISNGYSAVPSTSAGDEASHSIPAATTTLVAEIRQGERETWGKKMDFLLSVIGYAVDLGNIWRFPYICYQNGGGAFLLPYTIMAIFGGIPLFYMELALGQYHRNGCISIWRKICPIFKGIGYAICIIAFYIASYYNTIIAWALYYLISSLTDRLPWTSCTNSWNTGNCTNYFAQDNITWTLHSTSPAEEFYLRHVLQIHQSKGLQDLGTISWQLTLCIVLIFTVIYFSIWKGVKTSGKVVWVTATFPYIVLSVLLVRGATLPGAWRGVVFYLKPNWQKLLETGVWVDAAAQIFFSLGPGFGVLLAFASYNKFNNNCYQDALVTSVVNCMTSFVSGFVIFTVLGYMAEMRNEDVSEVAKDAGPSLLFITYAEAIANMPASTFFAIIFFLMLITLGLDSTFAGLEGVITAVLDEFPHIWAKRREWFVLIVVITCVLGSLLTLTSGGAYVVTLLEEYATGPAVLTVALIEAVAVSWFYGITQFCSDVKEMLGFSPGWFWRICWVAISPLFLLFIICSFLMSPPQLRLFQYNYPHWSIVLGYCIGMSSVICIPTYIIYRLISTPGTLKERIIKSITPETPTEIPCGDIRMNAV
Norepinephrine transporter, sequence (Q9WTR4 whole entry): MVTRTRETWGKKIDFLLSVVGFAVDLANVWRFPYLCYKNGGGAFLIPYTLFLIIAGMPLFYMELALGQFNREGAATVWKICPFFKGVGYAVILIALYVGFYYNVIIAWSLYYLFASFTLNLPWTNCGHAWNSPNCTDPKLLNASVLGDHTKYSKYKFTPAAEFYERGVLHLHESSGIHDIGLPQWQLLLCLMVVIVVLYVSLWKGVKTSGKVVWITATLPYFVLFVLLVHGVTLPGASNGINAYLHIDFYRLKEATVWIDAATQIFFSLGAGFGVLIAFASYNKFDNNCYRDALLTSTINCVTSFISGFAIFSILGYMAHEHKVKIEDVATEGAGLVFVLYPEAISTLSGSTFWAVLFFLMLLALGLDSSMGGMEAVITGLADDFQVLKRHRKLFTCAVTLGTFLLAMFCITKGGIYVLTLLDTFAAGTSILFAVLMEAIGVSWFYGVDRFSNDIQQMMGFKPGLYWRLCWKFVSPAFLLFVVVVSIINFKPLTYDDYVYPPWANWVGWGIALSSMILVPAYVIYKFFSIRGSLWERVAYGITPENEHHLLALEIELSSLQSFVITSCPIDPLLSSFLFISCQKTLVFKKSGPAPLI

Structure (SMILES) | pKi [1] | pIC50 [2] | pKi [3] | also measured
CN1C2CCC1[C@@H](C(=O)OCCc1ccc(N)c(I)c1)[C@@H](OC(c1ccc(F)cc1)c1ccc(F)cc1)C2 (some centres undefined) | 7.37 |  |  | 
COC(=O)[C@@H]1C2CCC(C[C@@H]1OC(c1ccc(F)cc1)c1ccc(F)cc1)N2C (some centres undefined) |  | 8.82 |  | 
CN1C2CCC1[C@@H](C(=O)OCc1ccccc1)[C@@H](OC(c1ccc(F)cc1)c1ccc(F)cc1)C2 (some centres undefined) | 7.32 | 8.66 |  | 
CCOC(=O)[C@@H]1C2CCC(C[C@@H]1OC(c1ccc(F)cc1)c1ccc(F)cc1)N2C (some centres undefined) | 7.79 | 8.74 | 6.20 | 
CN1C2CCC1[C@@H](C(=O)OCCc1ccccc1)[C@@H](c1ccc(Cl)c(Cl)c1)C2 (some centres undefined) | 7.96 |  |  | pIC50 [4]: 8.49; pKi [5]: 7.00
CN1C2CCC1[C@@H](C(=O)OCc1ccccc1)[C@@H](c1ccc(Cl)c(Cl)c1)C2 (some centres undefined) | 7.46 |  |  | pIC50 [4]: 7.72; pKi [5]: 7.00
CCOC(=O)[C@@H]1C2CCC(C[C@@H]1c1ccc(Cl)c(Cl)c1)N2C (some centres undefined) | 8.26 |  |  | pIC50 [4]: 8.72; pKi [5]: 7.00
CC(C)OC(=O)[C@@H]1C2CCC(C[C@@H]1c1ccc(Cl)c(Cl)c1)N2C (some centres undefined) | 7.75 |  |  | pIC50 [4]: 8.57; pKi [5]: 7.00
COC(=O)[C@@H]1C2CCC(C[C@@H]1c1ccc(Cl)c(Cl)c1)N2C (some centres undefined) | 8.20 |  | 7.80 | pKi [6]: 8.84; pIC50 [4]: 8.85; pKi [7]: 5.50; pKi [5]: 7.00
CN1C2CCC1[C@@H](C(=O)OCCc1ccc(N=[N+]=[N-])c(I)c1)[C@@H](OC(c1ccc(F)cc1)c1ccc(F)cc1)C2 (some centres undefined) |  |  |  | pIC50 [8]: 6.68
CN1C2CCC1[C@@H](C(=O)OCCc1ccccc1)[C@@H](OC(c1ccc(F)cc1)c1ccc(F)cc1)C2 (some centres undefined) | 7.44 | 8.59 |  | 
CN1C2CCC1[C@@H](C(=O)OCCc1ccc([N+](=O)[O-])cc1)[C@@H](OC(c1ccc(F)cc1)c1ccc(F)cc1)C2 (some centres undefined) | 7.01 | 8.48 |  | 
CN1C2CCC1[C@@H](C(=O)OCCc1ccc(N)cc1)[C@@H](OC(c1ccc(F)cc1)c1ccc(F)cc1)C2 (some centres undefined) | 7.44 | 8.10 | 5.87 | pKi [6]: 5.82; pKi [7]: 6.58
CN1C2CCC1[C@@H](C(=O)OCCc1ccc(N=C=S)cc1)[C@@H](OC(c1ccc(F)cc1)c1ccc(F)cc1)C2 (some centres undefined) |  |  |  | pIC50 [8]: 6.27
CC(C)OC(=O)[C@@H]1C2CCC(C[C@@H]1OC(c1ccc(F)cc1)c1ccc(F)cc1)N2C (some centres undefined) | 7.52 | 8.21 |  | 
CN1C2CCC1[C@@H](C(=O)OCCc1ccc(N=[N+]=[N-])c(I)c1)[C@@H](c1ccc(Cl)c(Cl)c1)C2 (some centres undefined) |  |  |  | pIC50 [8]: 7.84
COC(=O)[C@@H]1C2CCC(C[C@@H]1OC(c1ccc(F)cc1)c1ccc(F)cc1)N2C (single isomer, unassigned; (+)) |  |  | 6.57 | 
CN1C2CCC1[C@@H](C(=O)OCc1ccccc1)[C@@H](OC(c1ccc(F)cc1)c1ccc(F)cc1)C2 (single isomer, unassigned; (+)) |  |  | 5.65 | pKi [6]: 5.69; pKi [7]: 5.36
CN1C2CCC1[C@@H](C(=O)OCCc1ccccc1)[C@@H](OC(c1ccc(F)cc1)c1ccc(F)cc1)C2 (single isomer, unassigned; (+)) |  |  | 5.99 | pKi [6]: 5.50; pKi [7]: 6.45
CC(C)OC(=O)[C@@H]1C2CCC(C[C@@H]1OC(c1ccc(F)cc1)c1ccc(F)cc1)N2C (single isomer, unassigned; (+)) |  |  | 6.19 | pKi [6]: 4.92; pKi [7]: 5.57
